In ChEMBL document CHEMBL1143506, “Antimalarial activity of 2,4,6-trisubstituted pyrimidines” (Bioorg Med Chem Lett, 2005) one finds MIC data, which are given here for 16 molecules.

In brackets after ≈: the same amount, converted by molar mass.

The test system of this assay is Plasmodium falciparum. The experiment in a line: Minimum inhibitory concentration against schizont maturation of Plasmodium falciparum NF54 ring stage after 40 h. The format is functional. Summed up: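 P. falciparum NF-54 culture kept in RPMI-1640 with 25 mM HEPES, 1% D-glucose, 0.23% sodium bicarbonate, 10% heat-inactivated human serum. Sorbitol-synchronized rings (~1% parasitaemia, 3% hematocrit). Compounds at 0.25–50 µg/mL in duplicate wells, 37 °C, candle jar, 36–40 h. Giemsa smears scored microscopically; MIC is the lowest concentration blocking full maturation to schizonts. Pyrimethamine served as reference.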
In general, MIC refers to the lowest concentration found to suppress growth. Low values mean inhibition by little substance, high ones a need for much substance. The molecule `COc1cccc(-c2cc(-c3ccncc3)nc(N3CCOCC3)n2)c1OC` returned an MIC of 1 mg/L (≈ 2.64 µM).
`COc1cc(OC)cc(-c2cc(-c3ccncc3)nc(N3CCOCC3)n2)c1` registered an MIC of 2 mg/L (≈ 5.28 µM).
As for `c1ccc(-c2cc(-c3ccncc3)nc(N3CCOCC3)n2)cc1`, the figure is 2 mg/L (≈ 6.28 µM); as for `COc1ccc(-c2cc(-c3ccncc3)nc(N3CCOCC3)n2)c2ccccc12`, 1 mg/L (≈ 2.51 µM).
As for `COc1ccc(-c2cc(-c3ccncc3)nc(N3CCOCC3)n2)cc1`, the figure is 2 mg/L (≈ 5.74 µM).
The figure for `COc1cccc(-c2cc(-c3ccncc3)nc(N3CCOCC3)n2)c1` is 2 mg/L (≈ 5.74 µM); for `O=[N+]([O-])c1cccc(-c2cc(-c3ccncc3)nc(N3CCOCC3)n2)c1` it is 1 mg/L (≈ 2.75 µM); for `Cc1ccc(-c2cc(-c3ccncc3)nc(N3CCOCC3)n2)cc1C` it is 1 mg/L (≈ 2.89 µM).
Molecule `COc1cc(-c2cc(-c3ccncc3)nc(N3CCOCC3)n2)cc(OC)c1OC` showed an MIC of 10 mg/L (≈ 24.5 µM).
As for `c1csc(-c2cc(-c3ccncc3)nc(N3CCOCC3)n2)c1`, the figure is 1 mg/L (≈ 3.08 µM); as for `Clc1ccc(-c2cc(-c3ccncc3)nc(N3CCOCC3)n2)cc1`, 10 mg/L (≈ 28.3 µM).
The figure for `CSc1ccc(-c2cc(-c3ccncc3)nc(N3CCOCC3)n2)cc1` is 10 mg/L (≈ 27.4 µM); for `COc1ccc(OC)c(-c2cc(-c3ccncc3)nc(N3CCOCC3)n2)c1` it is 1 mg/L (≈ 2.64 µM).
The figure for `COc1cc(OC)c(-c2cc(-c3ccncc3)nc(N3CCOCC3)n2)cc1OC` is 0.5 mg/L (≈ 1.22 µM); for `Cc1ccc(-c2cc(-c3ccncc3)nc(N3CCOCC3)n2)cc1` it is 10 mg/L (≈ 30.1 µM); for `CCc1nc(N)nc(N)c1-c1ccc(Cl)cc1` [PYRIMETHAMINE] it is 10 mg/L (≈ 40.2 µM).
